Consider two compounds from ChEMBL document CHEMBL4680103, “In Vitro and in Vivo Anti-Trypanosoma cruzi Activity of New Arylamine Mannich Base-Type Derivatives” (J Med Chem, 2016).

The structures appear in SMILES notation. Calls of active or inactive are those of the source. The rule behind the calls is not given here.

For data set [1], the system named is Trypanosoma cruzi. As to the kind of experiment: Antitrypanosomal activity against Trypanosoma cruzi infected in African green monkey Vero cells assessed as reduction in number of trypomastigotes measured up to 10 days by Giemsa staining based hemocytometry. The conditions noted are these: time day <=10. In kind it is functional. The procedure, abridged: (§1)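 Vero cells infected with metacyclic forms (10:1) were exposed to one concentration per compound immediately after infection for 12 h at 37 °C, 5% CO2. After washing, cultures were kept 10 days with fresh medium every 48 h. Every 48 h, % infected cells and amastigotes per infected cell (200 Giemsa-stained cells) and medium trypomastigotes (Neubauer) were scored. Means of three experiments.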

The test system of data set [2] is Trypanosoma cruzi. As to the kind of experiment: Antitrypanosomal activity against Trypanosoma cruzi infected in African green monkey Vero cells assessed as reduction in number of amastigotes per infected cell measured up to 10 days by Giemsa staining based hemocytometry. The conditions noted are these: time day <=10. In kind it is functional. The procedure, abridged: as §1

The test system of data set [3] is Trypanosoma cruzi. As to the kind of experiment: Antitrypanosomal activity against Trypanosoma cruzi Tulahuen epimastigote forms incubated for 72 hrs by hemocytometry. It counts as functional, organism-based. The procedure, abridged:
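Epimastigotes grown in MTL medium with 10% inactivated FBS at 28 °C. Compounds were dissolved in DMSO (0.01% v/v) and added at 0.1–100 µM for 72 h. Parasites were counted in a Neubauer chamber. IC50 (50% growth inhibition) was derived by linear regression of Kc values. Values are averages of four determinations.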

Data set [4] has as its system Trypanosoma cruzi. As to the kind of experiment: Antitrypanosomal activity against Trypanosoma cruzi Tulahuen amastigote forms infected in African green monkey Vero cells incubated for 72 hrs by Giemsa staining based micrscopy. In kind it is functional, organism-based. The procedure, abridged: (§2)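 Vero cells (RPMI, 10% inactivated FBS, 37 °C, 5% CO2) were seeded at 1×10^4/well on coverslips and cultured 2 days. They were infected 24 h with metacyclic forms at 10:1. After washing off free parasites, drugs were added at 0.1–100 µM for 72 h. Slides were methanol-fixed and Giemsa-stained; amastigotes were counted in 200 host cells versus untreated. IC50 was calculated.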

The subject of data set [5] is Trypanosoma cruzi. As to the kind of experiment: Antitrypanosomal activity against Trypanosoma cruzi Tulahuen trypomastigote froms infected in mouse blood incubated for 24 hrs by Neubauer chamber based assay. It counts as functional, organism-based. Summed up: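 Mouse blood taken at peak parasitemia (day 7) was diluted with uninfected blood to 4×10^6 trypomastigotes/mL, then 1:2 in RPMI 1640. Drugs from DMSO stocks were added at 1, 10, 25, 50 and 100 µM and incubated 24 h at 4–8 °C. Parasites were counted in a Neubauer chamber in triplicate. IC50 was calculated versus control.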

Data set [6] relates to Trypanosoma cruzi. Briefly: Antitrypanosomal activity against Trypanosoma cruzi SN3 amastigote forms infected in African green monkey Vero cells incubated for 72 hrs by Giemsa staining based micrscopy. In kind it is functional, organism-based. The procedure, abridged: as §2
Data set [7] deals with Vero. Briefly: Cytotoxicity in African green monkey Vero cells incubated for 72 hrs. In kind it is cell-based. As to conditions: Chlorocebus sabaeus.
Data set [8] relates to Trypanosoma cruzi. As to the kind of experiment: Antitrypanosomal activity against Trypanosoma cruzi Arequipa trypomastigotes infected in BALB/c mouse assessed as reduction in mouse mortality measured during acute phase (days 0 to 40 post infection) at 50 to 100 mg/kg, po dosed on alternating days (7 to 15 days post infection). In kind it is functional, organism-based. The conditions noted are these: dose 50-100 mg/kg.

Data set [9] concerns Trypanosoma cruzi. Briefly: Antitrypanosomal activity against Trypanosoma cruzi Arequipa trypomastigotes infected in BALB/c mouse assessed as reduction in parasitemia level in brain measured during acute phase (days 0 to 40 post infection) at 100 mg/kg, po dosed on alternating days (7 to 15 days post infection) by PCR analysis. It counts as functional, organism-based.
For data set [10], the system named is Trypanosoma cruzi. Briefly: Antitrypanosomal activity against Trypanosoma cruzi Arequipa trypomastigotes infected in BALB/c mouse assessed as reduction in parasitemia level in heart measured during acute phase (days 0 to 40 post infection) at 50 to 100 mg/kg, po dosed on alternating days (7 to 15 days post infection) by PCR analysis. In kind it is functional, organism-based. As to conditions: dose 50-100 mg/kg.

Data set [11] relates to Trypanosoma cruzi. Briefly: Antitrypanosomal activity against Trypanosoma cruzi Arequipa trypomastigotes infected in BALB/c mouse assessed as reduction in parasitemia level in bone marrow measured during acute phase (days 0 to 40 post infection) at 100 mg/kg, po dosed on alternating days (7 to 15 days post infection) by PCR analysis. In kind it is functional, organism-based.

The subject of data set [12] is Trypanosoma cruzi. Briefly: Antitrypanosomal activity against Trypanosoma cruzi Arequipa trypomastigotes infected in BALB/c mouse assessed as reduction in parasitemia level in muscle measured during acute phase (days 0 to 40 post infection) at 100 mg/kg, po dosed on alternating days (7 to 15 days post infection) by PCR analysis. In kind it is functional, organism-based.

Data set [13] relates to Trypanosoma cruzi. As to the kind of experiment: Antitrypanosomal activity against Trypanosoma cruzi Arequipa trypomastigotes infected in BALB/c mouse assessed as reduction in splenomegaly by measuring weight percent of spleens […] at 50 mg/kg, po dosed on alternating days (7 to 15 days post infection) by PCR analysis (reference value: 1.603%). It counts as functional. More on the design: scale not given: the % may be the effect or the level left.

Data set [14] can be described thus: Inhibition of Trypanosoma cruzi Arequipa Fe-SOD by NBT dye based spectrophotometry. The procedure, abridged: (§3)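 Fe-SOD source: Arequipa epimastigote homogenate (STE buffer pH 7.8, sonication, centrifugation, supernatant; protein by Bradford); CuZn-SOD was commercial human erythrocyte enzyme. Activity was measured as NBT reduction by superoxide in 50 mM potassium phosphate pH 7.8, with compounds at 5 concentrations (1–100 µM). A560 was read before and after 10 min under lamp light with stirring. Three rate determinations; Newman–Keuls test.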

Data set [15] is described as follows: Genotoxicity in Salmonella typhimurium TA98 at 0.03 to 2.25 ug/plate incubated for 48 hrs in presence of liver S9 fraction by Ames test. In kind it is toxicity, subcellular. As to conditions: salmonella enterica subsp. enterica serovar typhimurium, s9, 48 h. Summed up:
(§4)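 Preincubation Ames assay. […] Top agar with trace histidine/biotin (0.05 mM each) was added and poured onto glucose minimal agar. Plates were incubated 48 h at 37 °C and His+ revertants counted. DMSO was the negative control, with strain-appropriate positive controls. Technical triplicates.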
A general note: The Ames test uses bacterial strains that need an amino acid and regain growth without it when mutated back.

The nature of data set [16]: Genotoxicity in Salmonella typhimurium TA100 at 0.03 to 2.25 ug/plate incubated for 48 hrs in presence of liver S9 fraction by Ames test. In kind it is toxicity, subcellular. The conditions noted are these: salmonella enterica subsp. enterica serovar typhimurium, s9, 48 h. Summed up:
as §4

Data set [17] can be described thus: Genotoxicity in Salmonella typhimurium TA1535 at 0.03 to 2.25 ug/plate incubated for 48 hrs in presence of liver S9 fraction by Ames test. In kind it is toxicity, subcellular. As to conditions: salmonella enterica subsp. enterica serovar typhimurium, s9, 48 h. Summed up: as §4
The nature of data set [18]: Genotoxicity in Salmonella typhimurium TA1537 at 0.03 to 2.25 ug/plate incubated for 48 hrs in presence of liver S9 fraction by Ames test. It counts as toxicity, subcellular. The conditions noted are these: salmonella enterica subsp. enterica serovar typhimurium, s9, 48 h. The procedure, abridged:
as §4

The nature of data set [19]: Genotoxicity in Salmonella typhimurium TA1537 at 0.03 to 2.25 ug/plate incubated for 48 hrs in absence of liver S9 fraction by Ames test. It counts as toxicity. The conditions noted are these: salmonella enterica subsp. enterica serovar typhimurium, s9, 48 h. Summed up:
as §4

In data set [20] the test system is Trypanosoma cruzi. As to the kind of experiment: Antitrypanosomal activity against Trypanosoma cruzi Arequipa trypomastigotes infected in BALB/c mouse assessed as parasitemia re-activation level measured during chronic phase ( day 90 post infection) at 50 mg/kg, po dosed on alternating days (7 to 15 days post infection) relative to acute phase infection (reference value: […]%). In kind it is functional.

Data set [21] has as its system Trypanosoma cruzi. Briefly: Inhibition of Trypanosoma cruzi Arequipa Fe-SOD at <50 uM by NBT dye based spectrophotometry. The conditions noted are these: dose microM <50. Summed up:
as §3

Broadly, the IC50 is the concentration that gives 50% inhibition. In the case of `O=C(CCN1CCN(c2ccc(C(F)(F)F)cc2)CC1)c1csc2ccc(F)cc12`, the “inhibition (INH)” value in data set [1] is 68%; in data set [2], 64%. The IC50 in data set [3] was determined as 14 µM; in data set [4], 25.8 µM; in data set [5], 45.8 µM; in [6], 8.7 µM; in data set [7] it was 896 µM; in data set [14] it was 102 µM. Further, the outcome in data set [8], in data set [9], in data set [10], in data set [11] and in [12] was Active. Besides, the Activity in data set [13] was 1.621%; in [15], “Non-Toxic”; in data set [16], “Non-Toxic”; in [17], “Non-Toxic”; in data set [18] it was “Non-Toxic”; in data set [19], “Non-Toxic”.

As a reminder, the inhibition is the percentage by which the read-out fell short of the control. For the compound `O=C(CCN1CCN(c2ccc(F)cc2)CC1)c1csc2ccc(F)cc12`, the results for the “inhibition (INH)” value in data set [1] and in data set [2] were 47% and 49%, respectively. For the same compound, the IC50 in data set [3] was determined as 0.4 µM; in data set [4], 4.9 µM; in [5], 1.9 µM; in data set [6], 7.9 µM; in data set [7], 759 µM; in data set [14] it was 16.8 µM. The result in [8], in [9], in data set [10], in [11] and in [12] was Active. In addition, the Activity in data set [20] is listed as 0%; in data set [13], 1.061%; in data set [15] it was “Non-Toxic”; in data set [16] it was “Non-Toxic”; in [17] it was “Non-Toxic”; in data set [18], “Non-Toxic”. The Activity result in [19] is “Non-Toxic”. This compound also displayed an inhibition in [21] of 100%.
